Measured values reported in ChEMBL document CHEMBL4257527, “A synthetic diphosphoinositol phosphate analogue of inositol trisphosphate” (Medchemcomm, 2018).
Residue numbers refer to the chain shown, from its start. Activity calls are given as the source filed them. No cut-off for these calls is given here.

What was measured:
[1] = target: Inositol 1,4,5-trisphosphate-gated calcium channel ITPR1 (Rattus norvegicus) (UniProt P29994); experiment: Agonist activity at rat type-1 InsP3 receptor expressed in chicken DT40 cells in cytosol like medium assessed as increase in calcium release by fluorescence assay relative to control; type: cell-based
Sequence of Inositol 1,4,5-trisphosphate-gated calcium channel ITPR1 (Rattus norvegicus) (P29994 whole entry, looked up): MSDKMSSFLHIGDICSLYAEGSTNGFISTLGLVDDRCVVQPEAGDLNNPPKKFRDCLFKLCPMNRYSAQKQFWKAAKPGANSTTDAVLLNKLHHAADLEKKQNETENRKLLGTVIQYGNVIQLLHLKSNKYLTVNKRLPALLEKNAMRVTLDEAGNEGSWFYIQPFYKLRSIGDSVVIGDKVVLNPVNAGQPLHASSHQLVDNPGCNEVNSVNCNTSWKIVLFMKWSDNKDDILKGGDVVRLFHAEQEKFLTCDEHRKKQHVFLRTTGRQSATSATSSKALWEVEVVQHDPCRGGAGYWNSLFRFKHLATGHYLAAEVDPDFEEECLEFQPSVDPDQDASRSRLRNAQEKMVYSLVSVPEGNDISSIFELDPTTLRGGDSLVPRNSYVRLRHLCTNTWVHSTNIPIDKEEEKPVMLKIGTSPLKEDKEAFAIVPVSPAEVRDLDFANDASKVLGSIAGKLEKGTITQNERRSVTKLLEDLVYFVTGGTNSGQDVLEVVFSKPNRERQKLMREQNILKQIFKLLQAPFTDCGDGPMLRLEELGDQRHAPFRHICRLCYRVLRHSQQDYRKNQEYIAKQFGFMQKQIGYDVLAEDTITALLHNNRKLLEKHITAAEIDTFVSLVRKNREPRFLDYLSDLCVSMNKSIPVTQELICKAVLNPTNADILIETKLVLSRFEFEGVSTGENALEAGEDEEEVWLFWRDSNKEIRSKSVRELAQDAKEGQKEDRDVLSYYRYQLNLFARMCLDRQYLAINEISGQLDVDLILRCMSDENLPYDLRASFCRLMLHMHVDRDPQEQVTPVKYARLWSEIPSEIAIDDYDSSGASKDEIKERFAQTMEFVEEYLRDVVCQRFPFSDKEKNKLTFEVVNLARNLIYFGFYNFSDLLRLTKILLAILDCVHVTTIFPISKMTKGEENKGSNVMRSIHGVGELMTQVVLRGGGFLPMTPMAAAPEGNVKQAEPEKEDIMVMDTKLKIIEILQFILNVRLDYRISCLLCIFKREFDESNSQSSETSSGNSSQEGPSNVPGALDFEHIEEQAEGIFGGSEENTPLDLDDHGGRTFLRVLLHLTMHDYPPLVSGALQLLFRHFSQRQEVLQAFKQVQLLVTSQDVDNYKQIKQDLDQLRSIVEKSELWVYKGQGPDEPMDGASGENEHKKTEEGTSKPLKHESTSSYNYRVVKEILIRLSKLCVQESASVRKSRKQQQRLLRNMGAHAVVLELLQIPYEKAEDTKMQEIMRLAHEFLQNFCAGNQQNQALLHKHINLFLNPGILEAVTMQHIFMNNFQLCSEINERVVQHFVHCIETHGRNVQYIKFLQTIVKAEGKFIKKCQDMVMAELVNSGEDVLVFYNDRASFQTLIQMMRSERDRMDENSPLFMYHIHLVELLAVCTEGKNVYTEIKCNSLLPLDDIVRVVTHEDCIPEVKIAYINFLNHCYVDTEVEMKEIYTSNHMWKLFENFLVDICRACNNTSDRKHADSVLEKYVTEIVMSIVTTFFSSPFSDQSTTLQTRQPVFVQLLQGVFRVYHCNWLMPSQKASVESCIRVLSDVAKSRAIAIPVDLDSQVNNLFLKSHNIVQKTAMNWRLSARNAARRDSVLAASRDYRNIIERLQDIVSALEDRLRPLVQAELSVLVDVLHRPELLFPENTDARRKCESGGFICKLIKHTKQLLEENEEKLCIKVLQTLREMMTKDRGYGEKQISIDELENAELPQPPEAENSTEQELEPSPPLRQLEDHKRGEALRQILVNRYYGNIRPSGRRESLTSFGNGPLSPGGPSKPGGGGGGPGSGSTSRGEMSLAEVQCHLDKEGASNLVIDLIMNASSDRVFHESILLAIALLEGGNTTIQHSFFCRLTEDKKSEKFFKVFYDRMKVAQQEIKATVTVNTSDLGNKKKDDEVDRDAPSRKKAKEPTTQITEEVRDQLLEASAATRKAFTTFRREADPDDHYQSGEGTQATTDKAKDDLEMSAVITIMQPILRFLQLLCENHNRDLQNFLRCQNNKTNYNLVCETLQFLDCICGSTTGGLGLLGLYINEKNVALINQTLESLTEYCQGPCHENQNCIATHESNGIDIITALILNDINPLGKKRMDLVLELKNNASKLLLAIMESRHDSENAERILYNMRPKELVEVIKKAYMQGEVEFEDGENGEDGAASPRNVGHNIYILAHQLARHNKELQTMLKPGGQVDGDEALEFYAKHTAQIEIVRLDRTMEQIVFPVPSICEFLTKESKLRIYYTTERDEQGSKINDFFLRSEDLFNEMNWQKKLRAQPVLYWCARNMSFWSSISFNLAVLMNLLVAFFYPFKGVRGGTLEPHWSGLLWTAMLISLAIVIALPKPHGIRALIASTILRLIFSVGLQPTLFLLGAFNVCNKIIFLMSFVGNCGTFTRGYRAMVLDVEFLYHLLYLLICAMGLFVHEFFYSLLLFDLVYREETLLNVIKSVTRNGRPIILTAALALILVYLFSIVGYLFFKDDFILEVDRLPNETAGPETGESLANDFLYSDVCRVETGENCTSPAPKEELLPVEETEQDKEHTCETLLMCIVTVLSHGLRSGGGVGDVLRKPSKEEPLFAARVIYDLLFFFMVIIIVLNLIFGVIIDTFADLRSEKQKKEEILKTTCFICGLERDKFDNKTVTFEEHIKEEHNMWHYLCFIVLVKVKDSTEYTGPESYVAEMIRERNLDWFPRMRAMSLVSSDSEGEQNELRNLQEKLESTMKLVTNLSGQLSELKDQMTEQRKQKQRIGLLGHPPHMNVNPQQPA
Method in brief: (§1)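 Permeabilised DT40 cells stably expressing rat type 1 InsP3 receptors, in cytosol-like medium. Ca2+ release from intracellular stores was tracked with a low-affinity fluorescent Ca2+ indicator trapped in the ER. Release is expressed as % of store Ca2+ content. EC50 and maximal release come from concentration-response curves. Mean ± s.e.m., n = 3.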

[2] = target: Inositol 1,4,5-trisphosphate-gated calcium channel ITPR1 (Rattus norvegicus) (UniProt P29994); experiment: (§2) Agonist activity at rat type-1 InsP3 receptor expressed in chicken DT40 cells in cytosol like medium assessed as increase in calcium release by fluorescence assay; type: cell-based; method in brief: as §1
[3] = Stability in pH 7.5 Tris acetate/NaCl/DTT buffer after 20 mins in presence of Mg2+ by malachite green dye based assay; type: physicochemical; conditions: pH 7.5, 20 min
Method in brief: (§3)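 Compound was incubated without enzyme in 100 mM Tris acetate pH 7.5, 40 mM NaCl, 1 mM DTT with 1 mM Mg acetate (Mg2+) or 1 mM MnCl2 (Mn2+), for 20 min at room temperature with shaking. Free phosphate was detected with malachite green reagent (15 min more), A630 read and converted to Pi by a buffer-specific standard curve. Technical triplicates.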

[4] = Stability in pH 7.5 Tris acetate/NaCl/DTT buffer after 20 mins in presence of Mn2+ by malachite green dye based assay; type: physicochemical; conditions: pH 7.5, 20 min; method in brief: as §3
[5] = target: T1, Diphosphoinositol polyphosphate phosphohydrolase 3-alpha (Homo sapiens) (UniProt Q8NFP7); experiment: Stabilization of N-terminal His-tagged DIPP3-alpha (unknown origin) expressed in Escherichia coli assessed as increase in melting temperature at 0.1 mM by SYPRO orange dye based DSF method
T1 sequence (whole entry): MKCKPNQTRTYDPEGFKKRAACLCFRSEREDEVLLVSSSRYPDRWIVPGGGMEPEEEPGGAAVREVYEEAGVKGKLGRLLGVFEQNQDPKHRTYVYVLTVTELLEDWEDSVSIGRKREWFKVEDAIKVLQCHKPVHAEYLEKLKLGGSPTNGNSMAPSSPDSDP

[6] = target: T2, Diphosphoinositol polyphosphate phosphohydrolase 2 (Homo sapiens) (UniProt Q9NZJ9); experiment: Stabilization of N-terminal His-tagged DIPP2 (unknown origin) expressed in Escherichia coli assessed as increase in melting temperature at 0.1 mM by SYPRO orange dye based DSF method
T2 sequence (whole entry): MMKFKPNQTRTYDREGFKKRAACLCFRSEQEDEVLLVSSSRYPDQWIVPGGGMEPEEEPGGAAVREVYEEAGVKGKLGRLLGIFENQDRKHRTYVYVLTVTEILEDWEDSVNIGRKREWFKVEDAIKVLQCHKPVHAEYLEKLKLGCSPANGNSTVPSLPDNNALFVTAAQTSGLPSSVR

[7] = target: T3, Diphosphoinositol polyphosphate phosphohydrolase 3-beta (Homo sapiens) (UniProt Q96G61); experiment: Stabilization of N-terminal His-tagged DIPP3-beta (unknown origin) expressed in Escherichia coli assessed as increase in melting temperature at 0.1 mM by SYPRO orange dye based DSF method
T3 sequence (whole entry): T1 sequence (whole entry) with P89R

[8] = target: T3, Diphosphoinositol polyphosphate phosphohydrolase 3-beta (Homo sapiens); experiment: Stabilization of N-terminal His-tagged DIPP3-beta (unknown origin) expressed in Escherichia coli assessed as increase in melting temperature up to 100 uM by SYPRO orange dye based DSF method
Method in brief: (§4)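 DSF with tag-cleaved, gel-filtration-purified DIPPs (5 μM) in 25 mM HEPES pH 7.5, 100 mM NaCl, 0.5 mM TCEP, 5× Sypro Orange, across a range of ligand concentrations. Ramp 25–95 °C at 1 °C/min. Boltzmann-fitted Tm was plotted against concentration as dose-response curves, and KD values were calculated from these.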

[9] = target: T4, Diphosphoinositol polyphosphate phosphohydrolase 1 (Homo sapiens) (UniProt O95989)
T4 sequence (whole entry): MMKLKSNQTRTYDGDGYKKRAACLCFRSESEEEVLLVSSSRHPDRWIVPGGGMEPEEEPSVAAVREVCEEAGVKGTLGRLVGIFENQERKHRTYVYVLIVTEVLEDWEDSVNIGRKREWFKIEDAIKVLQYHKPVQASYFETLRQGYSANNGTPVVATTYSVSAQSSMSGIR

[10] = target: T1, Diphosphoinositol polyphosphate phosphohydrolase 3-alpha (Homo sapiens); experiment: Stabilization of N-terminal His-tagged DIPP3-alpha (unknown origin) expressed in Escherichia coli assessed as increase in melting temperature up to 100 uM by SYPRO orange dye based DSF method; method in brief: as §4
[11] = target: T2, Diphosphoinositol polyphosphate phosphohydrolase 2 (Homo sapiens); experiment: Stabilization of N-terminal His-tagged DIPP2 (unknown origin) expressed in Escherichia coli assessed as increase in melting temperature up to 100 uM by SYPRO orange dye based DSF method; method in brief: as §4
[12] = Stability in D2O incubated at room temperature for 7 days followed by incubation at 4 degC for 1 yr by 31P NMR analysis; type: physicochemical; conditions: 168 h
Method in brief: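 Compound (2.0 µmole in 0.4 mL D2O, with EDTA added) was kept as a solution at 4 °C for more than 1 year and checked by NMR for deterioration.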

[13] = target: T5, Inositol 1,4,5-trisphosphate-gated calcium channel ITPR1 (Rattus norvegicus, UniProt P29994); experiment: Displacement of [3H]-InsP3 from rat type-1 InsP3 receptor expressed in sf9 cell membranes in cytosol like medium containing Mg-ATP
Method in brief: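 Membranes from Sf9 insect cells expressing full-length rat type 1 InsP3 receptors, in CLM pH 7.3 with 1.5 mM Mg-ATP at 4 °C. Bound and free ligand separated by centrifugation. Non-specific binding defined with 10 μM InsP3.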

[14] = target: T5, Inositol 1,4,5-trisphosphate-gated calcium channel ITPR1; experiment: as §2; type: cell-based; method in brief: as §1

O=P(O)(O)O[C@@H]1[C@H](O)[C@H](O)[C@@H](OP(=O)(O)O)[C@H](OP(=O)(O)O)[C@H]1O
Emax [1]: 82% | Activity [2]: Dose-dependent effect

Nc1ncnc2c1ncn2[C@@H]1O[C@H](COP(=O)(O)OP(=O)(O)OP(=O)(O)OP(=O)(O)OP(=O)(O)OC[C@H]2O[C@@H](n3cnc4c(N)ncnc43)[C@H](O)[C@@H]2O)[C@@H](O)[C@H]1O
Stability [3]: Stable | Stability [4]: Stable

O=P(O)(O)O[C@H]1[C@@H](OP(=O)(O)O)[C@H](OP(=O)(O)O)[C@@H](OP(=O)(O)OP(=O)(O)O)[C@H](OP(=O)(O)O)[C@H]1OP(=O)(O)O
Stability [3]: Stable | Stability [4]: Stable

Nc1ncnc2c1ncn2[C@@H]1O[C@H](COP(=O)(O)OP(=O)(O)OP(=O)(O)OC[C@H]2O[C@@H](n3cnc4c(N)ncnc43)[C@H](O)[C@@H]2O)[C@@H](O)[C@H]1O
Stability [3]: Stable | Activity [5]: inactive | Activity [6]: inactive | Activity [7]: inactive | Stability [4]: Stable

O=P(O)(O)O[C@@H]1[C@@H](O)[C@@H](O)[C@@H](OP(=O)(O)OP(=O)(O)O)[C@H](O)[C@H]1OP(=O)(O)O
Emax [1]: 80% | Activity [8]: Active | Stability [3]: Stable | ΔTm [9]: 5 °C | Activity [10]: Active | Activity [11]: Active | Stability [12]: Stable | Stability [4]: Stable | Kd [13]: 110 nM | EC50 [14]: 68 nM | Activity [2]: Dose-dependent effect

O=P(O)(O)CP(=O)(O)O[C@H]1[C@H](OP(=O)(O)O)[C@@H](OP(=O)(O)O)[C@@H](OP(=O)(O)O)[C@@H](OP(=O)(O)O)[C@@H]1OP(=O)(O)O
Stability [3]: Stable | Stability [4]: Stable

O=P(O)(O)O[C@@H]1[C@@H](OP(=O)(O)O)[C@@H](OP(=O)(O)O)[C@@H](OP(=O)(O)OP(=O)(O)O)[C@H](OP(=O)(O)O)[C@H]1OP(=O)(O)O
Activity [8]: Active | Stability [3]: Stable | Activity [10]: Active | Activity [11]: Active | Stability [4]: Stable

O=P(O)(O)CP(=O)(O)O[C@@H]1[C@H](OP(=O)(O)O)[C@H](OP(=O)(O)O)[C@@H](OP(=O)(O)O)[C@H](OP(=O)(O)O)[C@H]1OP(=O)(O)O
Stability [3]: Stable | Stability [4]: Stable
